# Legend:
# HL-60 = experiment: Antitumor activity against human HL60 cells; format: functional
# In short: (§1)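 Tested in the NCI in vitro disease-oriented human tumor cell screen. The endpoints are IC50 (molar concentration giving 50% growth inhibition), TGI (total growth inhibition) and LC50 (50% net cell death). The maximal concentration tested was 100 μM. Subpanel values are means of several individual cell lines.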
# RPMI-8226 = experiment: Antitumor activity against human RPMI8226 cells; format: functional; in short: as §1
# A549 = experiment: Antitumor activity against human A549 cells; format: functional; in short: as §1
# EKVX = experiment: Antitumor activity against human EKVX cells; format: functional; in short: as §1
# HOP-62 = experiment: Antitumor activity against human HOP62 cells; format: functional; in short: as §1
# NCI-H322M = experiment: Antitumor activity against human NCI-H322M cells; format: functional; in short: as §1
# NCI-H460 = experiment: Antitumor activity against human NCI-H460 cells; format: functional; in short: as §1
# COLO 205 = experiment: Antitumor activity against human COLO 205 cells; format: functional; in short: as §1
# HCT-15 = experiment: Antitumor activity against human HCT15 cells; format: functional; in short: as §1
# KM12 = experiment: Antitumor activity against human KM12 cells; format: functional; in short: as §1
# SW-620 = experiment: Antitumor activity against human SW620 cells; format: functional
# In short: (§2)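 NCI in vitro disease-oriented tumour cell line screen. Read-outs are IC50 (molar concentration giving 50% growth inhibition), TGI (molar concentration giving total inhibition of net growth) and LC50 (molar concentration giving 50% net cell death). The maximal concentration tested was 100 μM.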
# SF-295 = experiment: Antitumor activity against human SF295 cells; format: functional; in short: as §1
# SNB-19 = experiment: Antitumor activity against human SNB19 cells; format: functional; in short: as §1
# SNB-75 = experiment: Antitumor activity against human SNB75 cells; format: functional; in short: as §2
# [1] = Antitumor activity against human LOX IMV1 cells; format: functional, cell-based; in short: as §1
# SK-MEL-2 = experiment: Antitumor activity against human SK-MEL-2 cells; format: functional; in short: as §1
# SK-MEL-5 = experiment: Antitumor activity against human SK-MEL-5 cells; format: functional; in short: as §1
# UACC-257 = experiment: Antitumor activity against human UACC257 cells; format: functional; in short: as §2
# UACC-62 = experiment: Antitumor activity against human UACC62 cells; format: functional; in short: as §2
# IGROV-1 = experiment: Antitumor activity against human IGROV1 cells; format: functional; in short: as §1
# OVCAR-4 = experiment: Antitumor activity against human OVCAR4 cells; format: functional; in short: as §1
# OVCAR-8 = experiment: Antitumor activity against human OVCAR8 cells; format: functional; in short: as §1
# 786-0 = experiment: Antitumor activity against human 786-0 cells; format: functional; in short: as §1
# CAKI-1 = experiment: Antitumor activity against human CAKI1 cells; format: functional; in short: as §1
# TK-10 = experiment: Antitumor activity against human TK10 cells; format: functional; in short: as §2
# UO-31 = experiment: Antitumor activity against human UO31 cells; format: functional; in short: as §2
# PC-3 = experiment: Antitumor activity against human PC3 cells; format: functional; in short: as §1
# DU-145 = experiment: Antitumor activity against human DU145 cells; format: functional; in short: as §1
# MCF7 = experiment: Antitumor activity against human MCF7 cells; format: functional; in short: as §1
# MDA-MB-231 = experiment: Antitumor activity against human MDA-MB-231 cells; format: functional; in short: as §1
# MDA-MB-435 = experiment: Antitumor activity against human MDA-MB-435 cells; format: functional; in short: as §1
# BT-549 = experiment: Antitumor activity against human BT549 cells; format: functional; in short: as §1
# T47D = experiment: Antitumor activity against human T47D cells; format: functional; in short: as §2
# [2] = Half life of hydrolysis in deuterated phosphate buffer at pD 7.8; details: deuterated phosphate buffer, pH 7.8
# [3] = system: Non-small cell lung cancer cell line; experiment: Antitumor activity against human NCI non-small cell lung cancer cell line panel; format: functional, cell-based; in short: as §1
# NCI [4] = experiment: Antitumor activity against NCI human melanoma cell line panel; format: functional, cell-based; in short: as §1
# carcinoma cell line = experiment: Antitumor activity against human NCI ovarian carcinoma cell line panel; format: functional, cell-based; in short: as §1
# NCI [5] = experiment: Antitumor activity against human NCI renal cancer cell line panel; format: functional, cell-based; in short: as §1
# NCI [6] = experiment: Antitumor activity against human NCI prostate cancer cell line panel; format: functional, cell-based; in short: as §1
# NCI [7] = experiment: Antitumor activity against human NCI breast cancer cell line panel; format: functional, cell-based; in short: as §1
# HOP-92 = experiment: Antitumor activity against human HOP92 cells; format: functional; in short: as §1
# [8] = read-out: Log LC50 (the source's name) (converted)
# [9] = read-out: LC50 (the source's name)
compound,measurement,setting,value
CN(/N=N/c1nc(OCc2ccccc2)c2nc[nH]c2n1)C(=O)Oc1ccc([N+](=O)[O-])cc1,GI50,HL-60,12 µM
same,CC50,HL-60; [8],> 50.1 µM
same,TGI,HL-60; read-out: Log TGI (converted),> 50.1 µM
same,GI50,RPMI-8226,9.12 µM
same,CC50,RPMI-8226; [8],> 50.1 µM
same,TGI,RPMI-8226; read-out: Log TGI (converted),> 50.1 µM
same,GI50,A549,12 µM
same,CC50,A549; [8],50.1 µM
same,TGI,A549; read-out: Log TGI (converted),31.6 µM
same,GI50,EKVX,11.5 µM
same,CC50,EKVX; [8],> 50.1 µM
same,TGI,EKVX; read-out: Log TGI (converted),36.3 µM
same,GI50,HOP-62,28.8 µM
same,LC50,HOP-62,> 50.1 µM
same,TGI,HOP-62; read-out: Log TGI (converted),> 50.1 µM
same,GI50,NCI-H322M,9.33 µM
same,CC50,NCI-H322M; [8],45.7 µM
same,TGI,NCI-H322M; read-out: Log TGI (converted),20.9 µM
same,GI50,NCI-H460,6.76 µM
same,CC50,NCI-H460; [8],> 50.1 µM
same,TGI,NCI-H460; read-out: Log TGI (converted),31.6 µM
same,GI50,COLO 205,10.2 µM
same,CC50,COLO 205; [8],> 50.1 µM
same,TGI,COLO 205; read-out: Log TGI (converted),29.5 µM
same,GI50,HCT-15,8.91 µM
same,CC50,HCT-15; [8],44.7 µM
same,TGI,HCT-15; read-out: Log TGI (converted),20 µM
same,GI50,KM12,8.51 µM
same,CC50,KM12; [8],41.7 µM
same,TGI,KM12; read-out: Log TGI (converted),18.6 µM
same,GI50,SW-620,9.12 µM
same,CC50,SW-620; [8],> 50.1 µM
same,TGI,SW-620; read-out: Log TGI (converted),26.3 µM
same,GI50,SF-295,11.2 µM
same,CC50,SF-295; [8],> 50.1 µM
same,TGI,SF-295; read-out: Log TGI (converted),33.9 µM
same,GI50,SNB-19,9.55 µM
same,LC50,SNB-19,> 50.1 µM
same,TGI,SNB-19; read-out: Log TGI (converted),28.2 µM
same,CC50,SNB-75; [8],> 50.1 µM
same,TGI,SNB-75; read-out: Log TGI (converted),> 50.1 µM
same,GI50,[1],1.15 µM
same,IC50,[1],1.1 µM
same,CC50,[1]; [9],27 µM
same,CC50,[1]; [8],26.9 µM
same,TGI,[1]; read-out: Log TGI (converted),10.7 µM
same,TGI,[1]; read-out: TGI,11 µM
same,GI50,SK-MEL-2,12 µM
same,CC50,SK-MEL-2; [8],> 50.1 µM
same,TGI,SK-MEL-2; read-out: Log TGI (converted),28.2 µM
same,GI50,SK-MEL-5,6.92 µM
same,CC50,SK-MEL-5; [8],38.9 µM
same,TGI,SK-MEL-5; read-out: Log TGI (converted),16.2 µM
same,GI50,UACC-257,38.9 µM
same,CC50,UACC-257; [8],> 50.1 µM
same,TGI,UACC-257; read-out: Log TGI (converted),> 50.1 µM
same,GI50,UACC-62,7.59 µM
same,CC50,UACC-62; [8],30.9 µM
same,TGI,UACC-62; read-out: Log TGI (converted),15.1 µM
same,GI50,IGROV-1,12.3 µM
same,CC50,IGROV-1; [8],> 50.1 µM
same,TGI,IGROV-1; read-out: Log TGI (converted),30.9 µM
same,GI50,OVCAR-4,22.9 µM
same,CC50,OVCAR-4; [8],> 50.1 µM
same,TGI,OVCAR-4; read-out: Log TGI (converted),> 50.1 µM
same,GI50,OVCAR-8,9.77 µM
same,LC50 (concentration giving 50% net cell death),OVCAR-8,> 50.1 µM
same,TGI,OVCAR-8; read-out: Log TGI (converted),26.3 µM
same,GI50,786-0,8.71 µM
same,LC50 (concentration giving 50% net cell death),786-0,> 50.1 µM
same,TGI,786-0; read-out: Log TGI (converted),23.4 µM
same,GI50,CAKI-1,11 µM
same,CC50,CAKI-1; [8],> 50.1 µM
same,TGI,CAKI-1; read-out: Log TGI (converted),35.5 µM
same,GI50,TK-10,12 µM
same,CC50,TK-10; [8],> 50.1 µM
same,TGI,TK-10; read-out: Log TGI (converted),33.9 µM
same,GI50,UO-31,6.61 µM
same,CC50,UO-31; [8],29.5 µM
same,TGI,UO-31; read-out: Log TGI (converted),13.8 µM
same,GI50,PC-3,10.7 µM
same,CC50,PC-3; [8],> 50.1 µM
same,TGI,PC-3; read-out: Log TGI (converted),26.9 µM
same,GI50,DU-145,9.12 µM
same,CC50,DU-145; [8],42.7 µM
same,TGI,DU-145; read-out: Log TGI (converted),19.5 µM
same,GI50,MCF7,12.3 µM
same,CC50,MCF7; [8],> 50.1 µM
same,TGI,MCF7; read-out: Log TGI (converted),> 50.1 µM
same,GI50,MDA-MB-231,5.75 µM
same,CC50,MDA-MB-231; [8],> 50.1 µM
same,TGI,MDA-MB-231; read-out: Log TGI (converted),18.6 µM
same,GI50,MDA-MB-435,12.3 µM
same,CC50,MDA-MB-435; [8],> 50.1 µM
same,TGI,MDA-MB-435; read-out: Log TGI (converted),39.8 µM
same,GI50,BT-549,7.41 µM
same,CC50,BT-549; [8],> 50.1 µM
same,TGI,BT-549; read-out: Log TGI (converted),20.4 µM
same,GI50,T47D,14.1 µM
same,CC50,T47D; [8],> 50.1 µM
same,TGI,T47D; read-out: Log TGI (converted),32.4 µM
same,half-life,[2],23 min
same,IC50,[3],11 µM
same,TGI,[3],29 µM
same,CC50,[3]; [9],47 µM
same,IC50,NCI [4],8 µM
same,TGI,NCI [4],23 µM
same,CC50,NCI [4]; [9],40 µM
same,IC50,carcinoma cell line,12 µM
same,TGI,carcinoma cell line,34 µM
same,CC50,carcinoma cell line; [9],50 µM
same,IC50,NCI [5],9 µM
same,TGI,NCI [5],25 µM
same,CC50,NCI [5]; [9],44 µM
same,IC50,NCI [6],10 µM
same,TGI,NCI [6],23 µM
same,CC50,NCI [6]; [9],46 µM
same,IC50,NCI [7],10 µM
same,TGI,NCI [7],30 µM
same,CC50,NCI [7]; [9],50 µM
same,GI50,HOP-92,7.24 µM
same,CC50,HOP-92; [8],> 50.1 µM
same,TGI,HOP-92; read-out: Log TGI (converted),26.3 µM

# From ChEMBL document CHEMBL1149311, “Synthesis and antitumor activity of methyltriazene prodrugs simultaneously releasing DNA-methylating agents and the antiresistance drug O(6)-benzylguanine” (J Med Chem, 2004)
